From PubChem BioAssay AID449763 (Sanford-Burnham Center for Chemical Genomics, 2010) come the findings set out here.

Each structure is given as a SMILES string. The whole screen tested about 330,000 compounds, of which about 1,100 (0.33%) were called active.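 How the source made its calls: active means at 10 µM dose, activation of 40% or more, normalized to positive control; inactive means the rest.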 This excerpt belongs to a sample that is enriched for actives.

The nature of this assay: activators of apoptotic CHOP UPR arm, primary screen, cell-based, CHO-CHOP luciferase reporter, luminescence, uHTS (AID 449763).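 Further: 100% = tunicamycin at 10 µg/mL and 0% = DMSO alone.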 Conditions: at 10 µM, stronger effect = higher value, percent of tunicamycin response over DMSO baseline. In short, it runs like this: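 System: CHO-CHOP luciferase reporter cell line; amount: 500 cells/well; buffer or medium: F12 medium containing 10% fetal bovine serum; incubation: 6 h compound exposure at 37 °C after overnight seeding; measured by: luciferase luminescence after 10 min with Steady-Glo reagent; evaluation: % reporter activation, DMSO baseline versus tunicamycin full activation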
Background: A reporter such as luciferase makes a cellular process visible.
On to `C=CS(=O)c1sc(Cl)c(N2CCOCC2)c1[N+](=O)[O-]` (stereo not drawn), for which the activation was 97.2% (active).
In the case of `COc1ccccc1OCCCCCCN1CCN(C)CC1` it was -0.245% (inactive).
With `COc1ccc(CCNC(=O)CCc2ccccc2O)cc1OC`, the activation was -0.118% (inactive).
The figure for `Cc1ccc(CCCOC(=O)C[N+]2(C)CCCC2)cc1` is 1.65% (inactive).
In the case of `CCOC(=O)/C=c1\s/c(=C\c2ccc(C#N)cc2)c(=O)n1CC(=O)Nc1cccc(C)c1C` it was 75.5% (active); in that of `Cc1cccnc1NC(=O)Cn1c(=O)oc2ccccc21`, -1.26% (inactive); in that of `C[C@H](CO)N1C[C@H](C)[C@@H](CN(C)C(=O)NC2CCCCC2)Oc2ccc(NC(=O)c3ccncc3)cc2C1=O`, 2.08% (inactive).
For `CNc1nc(Nc2ccc(C)c(Cl)c2)nc(N)c1[N+](=O)[O-]`, the activation is 5.39% (inactive).
In the case of `COc1cc(C(=O)N/C(=C\c2cn(C)c3ccccc23)C(=O)N2CCOCC2)cc(OC)c1OC` it was -0.204% (inactive).
Turning to `O=C(/C=C/c1ccc([N+](=O)[O-])o1)NNC(=O)c1ccc(F)cc1`, the activation was 129% (active).
In the case of `COc1cc(/C=C2/C(=O)ON=C2C)ccc1OCc1ccccc1F` it was 66.3% (active).
As for `COc1ccc(OC)c(-c2csc(NC(=O)COC(=O)C3CC3)n2)c1`, the activation was 1.31% (inactive).
In the case of `COc1cccc(-n2c(SCC(=O)NC3CCCCC3)nc3n[nH]c(C)c3c2=N)c1` it was -0.882% (inactive).
For the compound `CC(C)(C)C(=O)OCc1nc(-c2ccc(O)c(O)c2)cs1`, the activation is 170% (active).
Regarding `Cc1c(NC(=O)CSc2cccc3cccnc23)c(=O)n(-c2ccccc2)n1C`, the activation was 163% (active).
In the case of `CC(C(=O)O)n1cnc2sc3c(c2c1=O)CCCC3` (stereo not drawn) it was -0.91% (inactive); in that of `Cc1cc2nc3n(c2cc1C)CC1CC(C(=O)NCCC(C)C)N(C)C31` (stereo not drawn), -0.707% (inactive); in that of `CCOc1ccc(Br)cc1CSC(=N)N`, 0.704% (inactive).
In the case of `CCCC1CC(C)(C(=O)Cn2[nH]c(=O)ccc2=O)OC1=O` (stereo not drawn), the activation is 1.35% (inactive).
The figure for `O=[N+]([O-])c1ccccc1S(=O)(=O)Nc1cccc2cccnc12` is 428% (active).
Regarding `COc1cc(NS(=O)(=O)c2ccc3ccccc3c2)c2ncccc2c1`, the activation is 409% (active).
In the case of `COc1ccc(-c2cc(-c3ccc(N)cc3)nc(N)c2C#N)cc1OC` it was -0.472% (inactive); in that of `Clc1ccc(CN2CCCCCC2)cc1Cl`, 0.707% (inactive); in that of `C1=C(N2CCOCC2)/C(=C/c2nc3ccccc3[nH]2)CC1`, -3.2% (inactive).
In the case of `COc1cc(/C=C2/C(=O)ON=C2C)ccc1OCc1cccc(F)c1` it was 30.3% (inactive).
In the case of `O=C(O)c1ccc(N/N=C/c2ccc3ncccc3c2)cc1` it was -10.5% (inactive).
On to `CC1=CC(C)(C)Nc2ccc(OC(=O)CN3C(=O)C4CCCCC4C3=O)cc21` (stereo not drawn), for which the activation is 67.7% (active).
In the case of `CCn1c(SCC(=O)Nc2cc(C)ccc2C)nnc1-c1cnccn1` it was -1.53% (inactive); in that of `CCC(=O)Nc1sc(C(=O)Nc2ccccc2)c(C)c1C(=O)OC`, -0.316% (inactive).
The figure for `CCOc1ccc(NC(=O)c2nc(SCC)ncc2Cl)cc1` is 0.746% (inactive).
In the case of `O=C(/C(=C/c1cccc(Cl)c1)c1nc2ccccc2[nH]1)c1ccccc1` it was 349% (active).
As for `CCN(c1ccc(NC(=O)COC(=O)CCc2nc3ccccc3n2-c2ccccc2)cc1)C(C)C`, the activation is -1.22% (inactive).
The figure for `Cc1cccc(C(=O)N2CCCC(Nc3ccc(C(C)C)cc3)C2)n1` (stereo not drawn) is 0.069% (inactive); for `CCOC(=O)CCNC(=O)N1CCCC(C(=O)c2ccccc2SC)C1` (stereo not drawn) it is 1.02% (inactive).
The figure for `CSc1ncc(Sc2ccccc2)c(C(=O)O)n1` is -0.159% (inactive); for `Cc1cccc(Nc2nc3c(S(=O)(=O)c4ccccc4)nnn3c3ccccc23)c1C` it is 145% (active); for `CC1=CC(C)(C)NC(=S)N1c1ccccc1` it is 0.0762% (inactive).
For the compound `Cc1cc(C)nc(S/C=C/C(=O)c2ccccc2)n1`, the activation is 64.1% (active).
On to `CC(=O)Nc1ccc(S(=O)(=O)N2CCC(NC(=O)c3ccccc3)CC2)cc1`, for which the activation is 1.32% (inactive).
The figure for `O=S(=O)(NCC1CCCO1)c1cnc(Cl)c(Cl)c1` (stereo not drawn) is 4.71% (inactive); for `O=C(Nc1ccc(OC(F)(F)F)cc1)c1ccc2c(c1)no[n+]2[O-]` it is 61% (active); for `CCCCC[C@H]1CN(C2CCCCC2)C(=O)[C@@H]1CC(=O)NCc1ccc(OC)cc1` it is 0.258% (inactive).
Take `Cc1c(NC(=O)CSc2nnc(-c3cccnc3)n2N)c(=O)n(-c2ccccc2)n1C`: the activation was 0.658% (inactive).
For the compound `CC1=C(C(N)=O)C(c2ccc(Br)cc2)n2ncnc2N1` (stereo not drawn), the activation was -1.48% (inactive).
The figure for `Oc1c(CN2CCCC2)cc(COCc2ccccc2)c2cccnc12` is 37.6% (inactive).
In the case of `N#CCN(C(=O)COC(=O)C1CC2CCCC(C1)C2=O)c1ccccc1` (stereo not drawn) it was -1.48% (inactive); in that of `CC(=O)c1sc(N/N=C\c2ccc(C)cc2)nc1C`, 5.8% (inactive).
For the compound `COc1ccc(NC2CC(=O)N(C)C2=O)cc1` (stereo not drawn), the activation is -2.21% (inactive).
The figure for `CCOc1cc(NS(=O)(=O)c2ccc(OC)cc2)c(OCC)cc1NC(C)=O` is 1.17% (inactive); for `CC(C)CC(=O)N1CCC(O)(CS(=O)(=O)Cc2ccccc2)CC1` it is -0.00639% (inactive); for `COc1ccc(CN2C(=O)CN=C2Nc2ccc(C)cc2C)cc1` it is 1.91% (inactive).
In the case of `COc1ccccc1N=C(C)C1=C(O)COC1=O` it was -0.0733% (inactive).
In the case of `COCc1ccc(C(=O)N2CCc3c([nH]c4ccccc34)C2c2ccccn2)s1` (stereo not drawn) it was -0.769% (inactive).
Regarding `CC1(C(=O)N/N=C/c2cc3c(cc2Br)OCO3)CC1(Br)Br` (stereo not drawn), the activation was 1.01% (inactive).
In the case of `CC(C)NC(=S)N1CCN(S(C)(=O)=O)CC1` it was 0.831% (inactive).
In the case of `O=C(CSc1cccc2cccnc12)N/N=C/c1cccnc1` it was 227% (active); in that of `COc1ccc(N2CC(NS(=O)(=O)c3ccc4ccccc4c3)CC2=O)cc1` (stereo not drawn), -0.659% (inactive).
In the case of `COC(=O)c1ccc(C(=O)NC2CC(C)(C)Cc3c2cnn3-c2ccc(F)cc2)nc1` (stereo not drawn) it was 0.891% (inactive); in that of `Cc1ccc(NC(=O)CCOc2ccccc2)cc1S(=O)(=O)Nc1ccccc1Cl`, 2.43% (inactive).
Consider `COc1ccc(C(=O)NCC(=O)N/N=C/c2cccnc2)cc1`, for which the activation is 2.52% (inactive).
The figure for `CC(=O)NNC1=Nc2ccccc2N(C)C(C)C1` (stereo not drawn) is 1.41% (inactive); for `O=C(Nc1c2c(nn1-c1ccccc1)CS(=O)(=O)C2)C1CCCC1` it is -0.808% (inactive).
The figure for `C[C@@H]1C[C@@H]2O[C@H]2/C=C\C=C\C(=O)Cc2c(Cl)c(O)cc(O)c2C(=O)O1` is 145% (active).
The figure for `CCc1noc(C)c1C(=O)N1CCCSC1=Nc1ccccc1OC` is 2.57% (inactive); for `Cc1ccc(CS(=O)(=O)c2ncc(Cl)c(C(=O)Nc3nnc(C)s3)n2)cc1` it is 26.4% (inactive); for `CSCCNCc1cn(-c2ccc(F)cc2F)nc1-c1ccccc1C` it is -1.15% (inactive).
In the case of `O=[N+]([O-])c1ccc(C=Nc2ccc(Cl)cc2Cl)s1`, the activation is 112% (active).
In the case of `Cc1cccc(NC(=O)c2nc(S(=O)(=O)Cc3ccccc3)ncc2Cl)c1` it was -9.27% (inactive); in that of `O=C(c1c(F)cccc1F)N1CCN(S(=O)(=O)c2ccc3c(c2)OCCO3)CC1`, 2.02% (inactive); in that of `O=C(N/N=C\c1cc2c(cc1Cl)OCO2)c1ccc(Br)s1`, 51.5% (active).
In the case of `Cc1cc(C)nc(SCC(=O)N(C)C)n1` it was -0.00178% (inactive).
Regarding `CCc1ccc(N(C(=O)c2csnn2)C(C(=O)NC2CCCCC2)c2ccncc2)cc1` (stereo not drawn), the activation is -1.98% (inactive).
Turning to `COc1cc(NC(=O)c2[nH]cnc2C(N)=O)cc(C(=O)Nc2cccc(C(F)(F)F)c2)c1`, the activation was 12.8% (inactive).
In the case of `N#Cc1ccc(Oc2ccc(C(F)(F)F)cc2NC(=O)c2ccc(F)cc2)cc1` it was -0.147% (inactive); in that of `COc1cc(NC(=O)c2cncc(-c3ccc(C#N)cc3)c2)cc(C(=O)Nc2cccc(C(F)(F)F)c2)c1`, 73.6% (active); in that of `COc1ccc(CNc2ncnc3ccccc23)cc1`, 5.16% (inactive).
The figure for `c1ccc(-c2ccc(OCCN3CCOCC3)cc2)cc1` is 5.5% (inactive); for `CC(C)(C)n1nc(Cc2cccc3ccccc23)c(C#N)c1N` it is 0.111% (inactive); for `Cc1ccc(C(=O)N/C(=C/c2ccc(-c3cccc([N+](=O)[O-])c3)o2)C(=O)NCCCN(C)C)cc1` it is -0.289% (inactive).
In the case of `C=Cn1c(C(=O)O)ccc1-c1ccc(OC)cc1` it was -1.21% (inactive); in that of `COC(=O)C(=Nc1ccccc1)/C(C(=O)C(=O)N(C)c1ccccc1)=C(\O)c1ccc(Cl)cc1`, 0.244% (inactive).
For the compound `CCOc1ccccc1CN1CCN(C2CCC2)CC1CCO` (stereo not drawn), the activation is 1.34% (inactive).
With `COc1ccc(-c2ccc(Nc3ccc(S(=O)(=O)N4CCCC4)cc3)nn2)cc1OC`, the activation was 3.88% (inactive).
In the case of `CCOC(=O)c1sc(NC(=O)CCN2CCOCC2)c(C(=O)OCC)c1C` it was 43.2% (active); in that of `CC(C)CCNC(=O)Cn1c(=O)oc2cc(S(=O)(=O)N3CC(C)CC(C)C3)ccc21` (stereo not drawn), 0.0919% (inactive); in that of `Cc1ccc(CN2CCCOCCS2(=O)=O)cc1`, -0.00453% (inactive).
The figure for `Cc1ccc(S(=O)(=O)c2nnn3c2nc(N2CCN(c4ccccn4)CC2)c2ccccc23)cc1` is 1.19% (inactive); for `Cc1ccsc1C(=O)OCC(=O)c1cc(C)n(CC2CCCO2)c1C` (stereo not drawn) it is -8.43% (inactive); for `O=C(NCc1ccco1)c1sc2cccc(F)c2c1Cl` it is 2.12% (inactive).
With `CCC(O)CNc1nc(-n2nc(C)cc2C)nc2sc3c(c12)CC(C)(C)OC3` (stereo not drawn), the activation is -0.387% (inactive).
In the case of `COc1ccc(C2=NOC(Cn3nc(C(=O)NCc4ccc5c(c4)OCO5)cc3-c3ccccc3)C2)cc1` (stereo not drawn) it was 0.69% (inactive); in that of `Cc1cccc(CS(=O)(=O)c2ncc(Cl)c(C(=O)Nc3ccc(F)cc3)n2)c1`, 278% (active); in that of `C=CCNc1cnn(-c2ccc(C)cc2)c(=O)c1Cl`, 0.179% (inactive).
